Assay results gathered from unrelated publications.
Protocols differ between the studies behind these lines.
Target: TRAF2 and NCK-interacting protein kinase (TNIK, Homo sapiens, UniProt Q9UKE5)

COc1ncc2cc3ccccc3nc2c1C#N  remaining binding (cell-free assay, competition with immobilised ligand; 5 µM): 100%
FC(F)(F)Oc1cccc(-c2cnc3ccc(-c4ccncc4)nn23)c1  remaining binding (binding, competition with immobilised ligand; 5 µM): 29%
C[C@@H](c1ccc(-n2cnc3c(N)ncnc32)cc1)N1CCc2nn(C)c(Cc3ccccc3)c2C1=O  remaining binding (binding, competition with immobilised ligand; 0.1 µM): 76%
C[C@@H](c1cccc(C#N)c1)n1cc(Cl)cc(C(N)=O)c1=N  remaining binding (cell-free assay, competition with immobilised ligand; 1 µM): 56%
O=C(NCCCN1CCOCC1)c1ccc(Nc2ncc(Cl)c(-c3ccc(Cl)s3)n2)cc1  remaining binding (binding, competition with immobilised ligand; 1 µM): 44%
N[C@H]1CCN(c2nccc(-c3cnn4ncccc34)n2)C1  remaining binding (binding; 1 µM): 80%
O=C(c1ccc(Nc2nccc(-c3cc4ccccc4s3)n2)cc1)N1CCC(N2CCCC2)CC1  remaining binding (binding, competition with immobilised ligand; 1 µM): 79%
CC(=O)Nc1c(C(C)=O)c(=O)n(C)c2nc(-c3ccc(Cl)cc3Cl)c(-c3ccc(Cl)cc3)cc12  remaining binding (cell-free assay, competition with immobilised ligand; 1 µM): 100%
c1cnn2ncc(-c3ccnc(N4CCC45COC5)n3)c2c1  remaining binding (binding; 1 µM): 72%
CCC(=O)N[C@@H]1CC[C@H](C(=O)N(C)c2ccc(-c3nc4ccccc4o3)cc2)C1  remaining binding (cell-free assay, competition with immobilised ligand; 1 µM): 100%
O=C(c1ccc(Nc2ncc(Cl)c(-c3ccc(Cl)s3)n2)cc1)N1CCC(N2CCCC2)CC1  remaining binding (binding, competition with immobilised ligand; 1 µM): 43%
COc1cnc(Nc2cccc(S(N)(=O)=O)c2)nc1N1CCN(c2ccccc2)C(=O)C1  remaining binding (binding, competition with immobilised ligand; 1 µM): 76%
CN(CCCC(F)(F)F)c1nccc(-c2cnn3ncccc23)n1  remaining binding (binding; 1 µM): 100%
CC1=C(C#N)C(c2ccc3c(c2)c(NC(=O)c2ccccc2C)nn3C)C(C#N)=C(C)N1  remaining binding (cell-free assay, competition with immobilised ligand; 1 µM): 98%
COc1ccnn2ncc(-c3ccnc(N(C)C)n3)c12  remaining binding (binding; 1 µM): 63%
O=C(Nc1cccnn1)N1CCC(=Cc2cccc(Oc3ccc(C(F)(F)F)cn3)c2)CC1  remaining binding (cell-free assay, competition with immobilised ligand; 1 µM): 100%
C[C@@H]1CCN(c2nccc(-c3cnn4ncccc34)n2)C1  remaining binding (binding; 1 µM): 90%
CS(=O)(=O)N1CCCC(NC(=O)[C@H](CCC2CCCCC2)NC(=O)c2ccc(CNc3ncnc4c3nnn4-c3ccccc3)cc2)C1 (stereo partly drawn)  remaining binding (binding, competition with immobilised ligand; 1 µM): 45%
Cc1cnn2ncc(-c3ccnc(N(C)C)n3)c2c1  remaining binding (binding; 1 µM): 80%
O=C(NCC1CCOCC1)c1n[nH]cc1NC(=O)c1c(F)cccc1F  remaining binding (binding, competition with immobilised ligand; 1 µM): 84%
COc1cnc(Nc2cccc(S(N)(=O)=O)c2)nc1N1CCN(c2ccccc2)CC1  remaining binding (binding, competition with immobilised ligand; 1 µM): 75%
